From ChEMBL document CHEMBL3856284, “Discovery, design and synthesis of 6H-anthra[1,9-cd]isoxazol-6-one scaffold as G9a inhibitor through a combination of shape-based virtual screening and structure-based molecular modification” (Bioorg Med Chem, 2016) come the findings set out here.

A short description of data set [1]: Antiproliferative activity against human HCT116 cells assessed as inhibition of cell viability after 72 hrs by MTT assay. The conditions noted are these: HCT-116, 72 h. Format: functional, cell-based. On the technique in general: Formazan colour is commonly taken as a measure of viable cells.
The nature of data set [2]: Antiproliferative activity against human HepG2 cells assessed as inhibition of cell viability after 72 hrs by MTT assay. As to conditions: HepG2, 72 h. Format: functional, cell-based.
For data set [3], the system named is MCF7. The experiment in a line: Induction of phenotypic changes in human MCF7 cells assessed as shrinkage at 4 uM after 24 hrs by inverted light microscopic method. It is filed as functional, cell-based. The procedure, abridged: (§1)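 MCF-7 cells were incubated 24 h with 2, 4 or 8 µM compound, with an untreated group as control. Cell morphology (distortion, blebbing, shrinkage, rounding, necrosis) was examined under an inverted light microscope at ×200.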

Data set [4] has as its system MCF7. The experiment in a line: Induction of phenotypic changes in human MCF7 cells assessed as round in shape at 8 uM after 24 hrs by inverted light microscopic method. It is filed as functional, cell-based. The procedure, abridged: as §1
In data set [5] the test system is MCF7. The experiment in a line: Induction of phenotypic changes in human MCF7 cells at 2 uM after 24 hrs by inverted light microscopic method. Format: functional, cell-based. The gist of the method: as §1
Data set [6] deals with MCF7. The experiment in a line: Induction of apoptosis in human MCF7 cells assessed as late apoptotic cells at 2 uM after 48 hrs by annexin V staining-based flow cytometric analysis (reference value: 11%). Format: functional. In general terms: A flow cytometer gives signals particle by particle.
In data set [7] the test system is MCF7. Description: Induction of apoptosis in human MCF7 cells assessed as necrotic cells at 2 uM after 48 hrs by annexin V staining-based flow cytometric analysis (reference value: 5.65%). It is filed as functional.
Data set [8] deals with MCF7. The experiment in a line: Induction of apoptosis in human MCF7 cells assessed as late apoptotic cells at 4 uM after 48 hrs by annexin V staining-based flow cytometric analysis (reference value: 11%). Format: functional.
The subject of data set [9] is MCF7. The experiment in a line: Induction of apoptosis in human MCF7 cells assessed as viable cells at 4 uM after 48 hrs by annexin V staining-based flow cytometric analysis (reference value: 82.85%). It is filed as functional. The conditions noted are these: MCF7, 48 h, read-out: Activity.
In data set [10] the test system is MCF7. The experiment in a line: Induction of apoptosis in human MCF7 cells assessed as early apoptotic cells at 8 uM after 48 hrs by annexin V staining-based flow cytometric analysis (reference value: 0.5%). It is filed as functional.
Data set [11] deals with Mus musculus. Description: Tmax in mouse at 10 mg/kg, po after 5 mins to 24 hrs by LC-MS/MS analysis. The conditions noted are these: in vivo.
Data set [12] relates to Mus musculus. The experiment in a line: Cmax in mouse at 10 mg/kg, po after 5 mins to 24 hrs by LC-MS/MS analysis. As to conditions: in vivo.
Data set [13] relates to Mus musculus. Description: Half life in mouse at 10 mg/kg, po after 5 mins to 24 hrs by LC-MS/MS analysis. The conditions noted are these: in vivo.
Data set [14] relates to Mus musculus. The experiment in a line: Half life in mouse at 10 mg/kg, iv after 2 mins to 24 hrs by LC-MS/MS analysis. The conditions noted are these: in vivo.
Data set [15] deals with Mus musculus. Description: Clearance in mouse at 10 mg/kg, iv after 2 mins to 24 hrs by LC-MS/MS analysis. The conditions noted are these: in vivo.
The test system of data set [16] is Mus musculus. The experiment in a line: Volume of distribution in mouse at 10 mg/kg, iv after 2 mins to 24 hrs by LC-MS/MS analysis. The conditions noted are these: in vivo.

The structures appear in SMILES notation. pIC50: −log10 of the molar value. Activity calls are given as the source filed them.

Consider `O=C1c2ccccc2-c2onc3c(N4CCCCC4)cc(NCCN4CCCC4)c1c23`, for which the pIC50 in data set [1] is 5.50; in [2], 5.10. Further, the result in the data set on MCF7 [3], in the data set on MCF7 [4] and in the data set on MCF7 [5] was Active. The Activity amounted to 18.25% in the data set with MCF7 [6], 3.2% in the data set on MCF7 [7], 26.05% with MCF7 [8] and 2.75% in the data set with MCF7 [10]. Moreover, the viability at 4 µM in the data set with MCF7 [9] came to 70%. The Tmax in the data set on Mus musculus [11] is 6.7 h. The compound also came in with a Cmax with Mus musculus [12] of 70.7 ng/mL. For the same compound, the results for the half-life with Mus musculus [13] and in the data set on Mus musculus [14] were 240 min and 414 min, respectively. For the same compound, the clearance in the data set with Mus musculus [15] was 135 mL/min/kg. This compound also had a Vd in the data set with Mus musculus [16] of 80.2 L/kg.

As a reminder, the pIC50 is the negative decadic logarithm of the IC50, by convention in mol/L. Usually Tmax stands for the time at which the peak concentration occurs. One may read the Cmax as the highest concentration seen after dosing. What is called half-life is the time needed for the level to fall by half in the phase considered. The term clearance denotes the volume of plasma or blood freed of the substance per unit of time. One may read the Vd as a proportionality between amount in the body and measured concentration, not a real space. High values mean wide distribution into tissue, low ones little distribution into tissue.
